In article PMC10793424 (bioRxiv, 2024):
Like-named read-outs stand apart in the source and are kept apart here.

Experiments:
[1] = tested on: PTH secretion from parathyroid glands; experiment: Ex vivo parathyroid gland culture: PTH secretion and Ca2+ set-point; assay type: cell-based, mouse
Procedure, shortened: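 Glands from 4-week-old wild-type C57/B6 mice, incubated sequentially with rising test compound (0.01 nM–50 µM) at 0.75 mM [Ca2+]e for dose-response. For set-point, 50 or 500 nM compound under rising [Ca2+]e. PTH secretion rate per gland per hour was normalized between vehicle basal rate (0.5 mM) and rate at 3.0 mM. Set-point is the [Ca2+]e suppressing 50% of Ca-suppressible secretion. n = 8 gland groups, mean ± SEM.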

serum PTH = experiment: Serum PTH after subcutaneous injection; assay type: in vivo, C57/B6 mice; settings: WT B6 mice
Procedure, shortened: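 Wild-type B6 mice given subcutaneous injections. Serum PTH was followed over 8 h after 1 mg/kg or 10 mg/kg. Dose comparison used serum PTH sampled 30 min after injection at several doses. n = 10 mice per dose, n = 5 at 10 mg/kg. Reference compound doses were corrected for molecular weight to match molar amounts. Unpaired Student's t-test.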

[2] = plasma, 3 mg/kg subcutaneous, CD-1 mice
[3] = for duration of significantly lowered serum calcium / lowest level of serum calcium: 3 mg/kg subcutaneous; for lowest level of serum calcium: from 2.2 mM
in vivo = settings: male, CD-1, mouse, sc, 3 mg/kg
[4] = 1 mg/kg (3.1 µmol/kg, equimolar) subcutaneous

Row | Cmax [2] [nM] | time of Cmax [2] [min] | duration of significantly lowered serum calcium [3] | lowest level of serum calcium [3] [mM] | Cmax (in vivo) [ng/mL] | IC50 ([1]; Mus musculus, read-out: IC50 in suppressing PTH secretion) [nM] | hypocalcemic action ([3]; 3.1 µmol/kg (~1 mg/kg) subcutaneous) | SMILES | calcium set point for PTH secretion ([1]; PAM at 50 nM, vehicle 1.47 mM) [mM] | calcium set point for PTH secretion ([1]; PAM at 500 nM, vehicle 1.5 mM) | suppression of PTH secretion (serum PTH) (serum PTH; [4]) | suppression of PTH secretion (serum PTH) (serum PTH; 10 mg/kg (31 µmole/kg) subcutaneous)
1 | 150 | 15 | more than 8 hrs | 1.7 | 58.9 |  |  | C[C@@H](NCCCc1cccc(C(F)(F)F)c1)c1cccc2ccccc12 [cinacalcet] | 1.23 | ~ 0.94 mM | less effective | fully suppress
2 |  | 60 | more than 8 hrs | 1.6 |  | 998 | particularly robust | C[C@@H](N[C@H]1CCN(c2ccc(CC(=O)O)cc2)C1)c1cccc2ccccc12 [evocalcet] | 1 | 0.76 mM | fully suppress | 
